Experimental data as given in ChEMBL document CHEMBL5579803, “α-Amino bisphosphonate triazoles serve as GGDPS inhibitors” (Bioorg Med Chem Lett, 2024).
Activity calls are given as the source filed them.

Assays:
[1] = biological target: T1, Geranylgeranyl pyrophosphate synthase (Homo sapiens) (UniProt O95749); test: Inhibition of GGDPS (unknown origin) using uRAP1a as substrate in RPMI-8226 cells by measuring lowest effective concentration by measuring unmodified Rap1a by immunoblot based ELISA analysis; type: cell-based
T1 sequence (whole entry): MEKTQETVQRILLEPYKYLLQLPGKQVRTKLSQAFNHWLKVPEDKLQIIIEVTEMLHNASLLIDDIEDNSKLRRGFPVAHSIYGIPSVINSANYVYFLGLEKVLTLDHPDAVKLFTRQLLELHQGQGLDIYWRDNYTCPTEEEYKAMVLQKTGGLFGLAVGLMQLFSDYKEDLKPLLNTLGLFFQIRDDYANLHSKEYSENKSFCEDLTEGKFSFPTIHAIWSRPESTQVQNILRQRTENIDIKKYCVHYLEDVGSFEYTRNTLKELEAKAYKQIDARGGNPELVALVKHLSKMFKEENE
Method in brief: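 Lowest effective concentration in RPMI-8226 cells after 48 h exposure. It is defined as the lowest level giving both a visible unprenylated Rap1a band on immunoblot (β-tubulin loading control) and a statistically significant rise (p<0.05, t-test vs untreated cells) in intracellular lambda light chain by ELISA. Based on n=3 independent experiments.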

[2] = biological target: T2, Geranylgeranyl pyrophosphate synthase (Homo sapiens, UniProt O95749); test: Inhibition of GGDPS (unknown origin) using recombinant enzyme by enzyme assay
T2 sequence (O95749 whole entry): T1 sequence (whole entry)

[3] = biological target: T1, Geranylgeranyl pyrophosphate synthase (Homo sapiens); test: Inhibition of GGDPS (unknown origin) using uRAP1a as substrate in RPMI-8226 cells assessed as disruption of geranylgeranylation by measuring unmodified Rap1a at 0.5 uM incubated for 48 hrs by immunoblot analysis; type: cell-based
Method in brief: (§1)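 RPMI-8226 myeloma cells exposed 48 h to varying test concentrations, with lovastatin (10 μM) as positive control. Lysates were immunoblotted with an antibody that recognises only unprenylated Rap1a, with β-tubulin as loading control. Gels are representative of three independent studies.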

[4] = biological target: T1, Geranylgeranyl pyrophosphate synthase (Homo sapiens); test: Inhibition of GGDPS (unknown origin) using uRAP1a as substrate in RPMI-8226 cells assessed as disruption of geranylgeranylation by measuring unmodified Rap1a at […] incubated for 48 hrs by immunoblot analysis; type: cell-based; conditions: dose 0.25 µM
[5] = biological target: T1, Geranylgeranyl pyrophosphate synthase (Homo sapiens); test: Inhibition of GGDPS (unknown origin) using uRAP1a as substrate in RPMI-8226 cells assessed as disruption of geranylgeranylation by measuring unmodified Rap1a at 10 uM incubated for 48 hrs by immunoblot analysis; type: cell-based; method in brief: as §1

`CC(C)=CCCC(C)=CCn1cc(CC(N)(P(=O)(O)O)P(=O)(O)O)nn1` was tested, and the MEC [1] was 0.5 µM, the IC50 [2] was 3760 nM and the inhibition [3] was “Active”.

Work on `CC(C)=CCC/C(C)=C/CCn1cc(CC(N)(P(=O)(O)O)P(=O)(O)O)nn1` yielded an MEC [1] of 1 µM and an IC50 [2] of 52.1 nM.

`CC(C)=CCC/C(C)=C\CCn1cc(CC(N)(P(=O)(O)O)P(=O)(O)O)nn1` gave an MEC [1] of 0.25 µM and an IC50 [2] of 49.4 nM.

With `CC(C)=CCC/C(C)=C\Cn1cc(CC(N)(P(=O)(O)O)P(=O)(O)O)nn1` the MEC [1] was 0.25 µM, the IC50 [2] was 270 nM and the inhibition [4] was “Active”.

`CC(C)=CCC/C(C)=C/CCn1cc(CC(P(=O)(O)O)P(=O)(O)O)nn1` showed an MEC [1] of 0.03 µM.

For `CC(C)=CCC/C(C)=C/Cn1cc(CC(N)(P(=O)(O)O)P(=O)(O)O)nn1`, the IC50 [2] was greater than 100000 nM and the inhibition [5] was “inactive”.
